The text below walks through data of PubChem BioAssay.

A number with no mark means an inactive call. Inconclusive results are not listed. Activity calls are given as the source filed them.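 How the source made its calls, unless noted: active means viability increase at or above a cutoff of the median across tested compounds plus 3 SD (cut at about 8.5% in these data, passing the limit was not always enough); inconclusive means some gains above the cutoff, reason not given; inactive means the rest.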

A short description of experiment [1]: S. cerevisiae growth inhibition in permissive medium (OD615), pilot counter-assay for S. cerevisiae lifespan shortening project, permissive growth control (AID 705;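 active means growth inhibition above 25% in both replicates, a cutoff set 3 SD above the mean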). The following applies: OD615, 24 h, at 10 µM, active compounds read high. Put shortly: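 Timing: 24 h exposure, 30 °C / Material: Saccharomyces cerevisiae strain carrying genetically modified DeaD replicative-lifespan system / Signal: OD at 615 nm / Compound: 10 µM single dose, 0.25% DMSO / Medium: SC raffinose/galactose permissive medium / Evaluation: reduction in yeast growth (OD615)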

Experiment [2] is described as follows: S. cerevisiae growth inhibition in restrictive medium, OD615, pilot screen, restrictive growth control, yeast lifespan reduction project (AID 706;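 active means growth inhibition above a set limit, 3 SD over mean compound inhibition, in both replicates, cut at about 43% in these data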;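 further: modified DeaD lifespan yeast strain shifted to restrictive glucose medium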). Conditions: OD615, 48 h, at 10 µM, active compounds read high. The essentials: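 System: Engineered S. cerevisiae DeaD strain | Detection: OD615 | Buffer or medium: CSMM-D glucose medium | Doses: 10 µM compound, 0.25% DMSO | Timing: 4 h pre-growth plus 48 h compound exposure, 30 °C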

Experiment [3] can be described thus: doxorubicin toxicity protection in MRP-1 cells – H69AR cells, CellTiter-Glo, duplicate, MRP-1 activator project, pilot screen (AID 807).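 Further: compound pretreatment 18-22 h then 72 h combined with doxorubicin; 0% = doxorubicin alone and 100% = vehicle without doxorubicin.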 The following applies: H69AR viability with doxorubicin, CellTiter-Glo luminescence; at 10 µM; active compounds read high.
Experiment [4] in a line: viability of HCT116 without oncogenic beta-catenin – human colon tumor cells, pilot screen (AID 823;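 active means cell viability at or below a set limit in both duplicate runs, the limit being the all-compound median minus 4 SD, cut at about 23% in these data, passing the limit was not always enough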;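 further: 0% = wells killed by 20 µM Hyamine and 100% = untreated DMSO cell wells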). The following applies: HCT116 beta-catenin knockout viability, CellTiter-Glo, 60 h; at 10 µM; active compounds read low. On the technique in general: ATP-based viability assays read luminescence as a measure of living cells.
Experiment [5] in a line: RAM pathway blockade in budding yeast – dse1pr::URA3 reporter, 5-FOA selection, pilot screen (AID 869;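 active means inhibition over a set limit, the all-compound mean plus 3 SD, in both replicate runs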;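 further: 0% = DMSO wells with no growth and 100% = 10 µM 1-NA-PP1 with full growth; RAM network block rescues cells from 5-FOA so hits raise OD615 growth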). Conditions: S. cerevisiae dse1pr::URA3 5-FOA growth, OD615, 2 d; at 10 µM; active compounds read high; strain carries analog-sensitive mutant Cbk1 kinase.
A short description of experiment [6]: RAM signaling pathway blockade in yeast – S. cerevisiae, Pdr1DBD-CYC8 efflux-inhibited sensitized strain, primary screen (AID 1298;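 active means RAM network inhibition above 8.4% in each of two replicates, 3 SD over the compound average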;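 further: 0% = DMSO untreated cells without growth and 100% = 10 µM 1-NA-PP1 full growth; higher means more yeast growth rescued from 5-FOA killing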). Conditions: S. cerevisiae cbk1-as DSE1-URA3 strain, 5-FOA growth OD615, 2 d; at 50 µM; active compounds read high.

For the compound `Cc1cc(C)c(C#N)c(=N)o1`, the growth inhibition was 23.3% in experiment [1] and 20.7% in experiment [2]. Further, the viability increase in experiment [3] was -3.83%. In addition, in experiment [4], the viability (in general, a read-out of living cells in per cent, often relative to untreated cells) is 87.2%. In experiment [5], the inhibition (as a rule, the relative decrease from the control value, in per cent) is 1.2%. In addition, the RAM network inhibition in experiment [6] is 8.54%.

Turning to `CC(=O)c1ccc(NC(=O)CSc2nnc(NC(=O)CN3CCOCC3)s2)cc1`, the growth inhibition in experiment [1] was 8.22%; in experiment [2], 7.59%. Further, the viability increase in experiment [3] is -1.64%. Besides, the viability in experiment [4] is 102%. The inhibition in experiment [5] was 2.19%. Further, the RAM network inhibition in experiment [6] was 0.62%.

For the compound `CC(NC(=O)C(C)(C)C)c1nc2ccccc2n1C` (stereo not drawn), the growth inhibition in experiment [1] is 5.72%; in experiment [2], 5.71%. For the same compound, in experiment [3], the viability increase is -3.14%. In experiment [4], the viability was 95.1%. For the same compound, the inhibition in experiment [5] is 0.63%. The RAM network inhibition in experiment [6] was 3.17%.

Regarding `O=C(O)CN1C(=O)Nc2ccc(Br)cc2C1c1ccccc1` (stereo not drawn), the growth inhibition is 0.155% in experiment [1] and -8.88% in experiment [2]. In experiment [3], the viability increase was -2.28%. Moreover, the viability in experiment [4] was 93.6%. The inhibition in experiment [5] was -0.025%. The RAM network inhibition in experiment [6] is 0.79%.

Regarding `CCCCCn1c(CNC(=O)COC)nc2ccccc21`, the figures for the growth inhibition in experiment [1] and in experiment [2] were -2.62% and -2.4%, respectively. Further, in experiment [3], the viability increase was -2.9%. For the same compound, in experiment [4], the viability is 95.4%. For the same compound, the inhibition in experiment [5] was 0.855%. Further, the RAM network inhibition in experiment [6] is 2.97%.

As to `Nc1ncnc2c1ncn2C1CCC(CO)C(O)C1` (stereo not drawn), the values for the growth inhibition in experiment [1] and in experiment [2] were 3.96% and -0.275%, respectively. The viability increase in experiment [3] is -3.38%. The viability in experiment [4] was 107%. Moreover, the inhibition in experiment [5] is 1.32%. The RAM network inhibition in experiment [6] was 3.68%.

Turning to `CN1CCCCc2c1[nH]c1ccccc1c2=O`, the growth inhibition was 8.28% in experiment [1] and 2.2% in experiment [2]. The viability increase in experiment [3] was -3.35%. For the same compound, the viability in experiment [4] was 95.8%. Also, the inhibition in experiment [5] was 0.42%. The RAM network inhibition in experiment [6] is -1.45%.

Consider `COc1ccccc1C(=O)Nc1nnn(C)n1`, for which the growth inhibition was -26.5% in experiment [1] and 6.7% in experiment [2]. In addition, the viability increase in experiment [3] was -0.45%. The viability in experiment [4] was 108%. Further, in experiment [5], the inhibition was 0.84%. The RAM network inhibition in experiment [6] was 6.87%.

`CCOc1cc(C2C(C(=O)c3ccco3)=C(O)C(=O)N2CCc2ccccc2)ccc1O` (stereo not drawn): the growth inhibition in experiment [1] was -35.8%; in experiment [2], -4.2%. Moreover, the viability increase in experiment [3] was -1.77%. Besides, in experiment [4], the viability is 97.2%. Further, in experiment [5], the inhibition is 4.93%. Also, the RAM network inhibition in experiment [6] was 4.16%.

With `Cn1c(=O)[nH]c(=O)c2c1nc(Sc1ncccn1)n2CCCc1ccccc1`, the growth inhibition in experiment [1] is -10.3%; in experiment [2], -9.67%. Also, the viability increase in experiment [3] is -4.15%. The viability in experiment [4] is 97%. In addition, the inhibition in experiment [5] is 1.43%. The RAM network inhibition in experiment [6] was 7.26%.

Consider `Cc1cc(C)nc(/N=c2/ssnc2Cl)c1`, for which the growth inhibition in experiment [1] was 100% (active); in experiment [2], 89.9% (active). Moreover, in experiment [3], the viability increase was -7.78%. In addition, the viability in experiment [4] is 30.8%. Moreover, the inhibition in experiment [5] is 1.81%. The RAM network inhibition in experiment [6] was -2.52%.

On to `COc1ccc(-c2cc3ccccc3n2CC(O)CN2CCOCC2)cc1` (stereo not drawn), for which the growth inhibition in experiment [1] was -4.27%; in experiment [2] it was -5.21%. Further, in experiment [3], the viability increase was -6.02%. The viability in experiment [4] is 89.7%. The inhibition in experiment [5] was 0.59%. Moreover, the RAM network inhibition in experiment [6] was 2.87%.

Turning to `CN(C)/C=N/c1c(C#N)cnn1-c1nc2ccccc2s1`, the growth inhibition in experiment [1] was -9.66%; in experiment [2], 6.79%. For the same compound, the viability increase in experiment [3] was -3.38%. In addition, the viability in experiment [4] was 102%. Also, the inhibition in experiment [5] was 1.28%. The RAM network inhibition in experiment [6] was 4.53%.

As for `COc1ccc(NC2=NCC(=O)N2c2ccccc2)c(OC)c1`, the growth inhibition was -19.2% in experiment [1] and -5.42% in experiment [2]. Further, the viability increase in experiment [3] was -0.89%. Besides, the viability in experiment [4] is 91.5%. Also, in experiment [5], the inhibition was 1.15%. In experiment [6], the RAM network inhibition is 5.45%.

Regarding `O=C(Nc1nnc(C2CC2)o1)c1ccc(S(=O)(=O)N2CCCc3ccccc32)cc1`, the growth inhibition is -18.1% in experiment [1] and -2.5% in experiment [2]. Moreover, in experiment [3], the viability increase is -5.31%. Moreover, in experiment [4], the viability was 14.3% (active). The inhibition in experiment [5] is 0.79%. Besides, in experiment [6], the RAM network inhibition is -0.41%.

For the compound `Cc1c(C(=O)NCCC2=CCCCC2)oc2ccc(S(=O)(=O)N3CCOCC3)cc12`, the growth inhibition in experiment [1] was 2.48%; in experiment [2], 8.58%. Further, the viability increase in experiment [3] is -0.96%. Also, the viability in experiment [4] is 31.5%. The inhibition in experiment [5] is 2.62%. For the same compound, the RAM network inhibition in experiment [6] was 8.35%.

For the compound `CC1(C)SCC(C(=O)O)N1C=O` (stereo not drawn), the growth inhibition is -16% in experiment [1] and -6.9% in experiment [2]. Also, in experiment [3], the viability increase was -0.04%. Moreover, the viability in experiment [4] was 105%. Besides, the inhibition in experiment [5] is 1.66%. Besides, in experiment [6], the RAM network inhibition was 2.9%.

On to `Cc1cc(C)n(-c2nnc(C)n2/N=C/c2ccccc2OCc2ccccc2Cl)n1`, for which the figures for the growth inhibition in experiment [1] and in experiment [2] were -4.54% and -6.33%, respectively. The viability increase in experiment [3] was -5.89%. The viability in experiment [4] was 22.2% (active). Besides, the inhibition in experiment [5] is 1.27%. In experiment [6], the RAM network inhibition is -2.2%.
